Key:
Format in all cases: functional, cell-based
[1] = Cytotoxicity against human JeKo1 cells assessed as growth inhibition after 72 hrs by MTT assay; details: JeKo-1, 72 h
How it was run: (§1)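 MTT cytotoxicity assay on three human cancer cell lines: HCT-116 (colon carcinoma), HGC-27 (gastric carcinoma) and JEKO-1 (mantle cell lymphoma).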

[2] = Cytotoxicity against human HCT116 cells assessed as growth inhibition after 72 hrs by MTT assay; details: HCT-116, 72 h; how it was run: as §1
[3] = Cytotoxicity against human HGC27 cells assessed as growth inhibition after 72 hrs by MTT assay; details: HGC-27, 72 h; how it was run: as §1

## CCOC(=O)[C@]1(C)CCC[C@@]2(C)[C@@H]3CC[C@@]4(C)C[C@]3(CC[C@@H]21)[C@H](CO)[C@H]4NC(=S)Nc1ccc(F)cc1
[1]
  IC50: 23.7 µM
[2]
  IC50: 4.76 µM
[3]
  IC50: 4.92 µM

## C=C[C@]12CC[C@H]3[C@@](C)(CCC[C@@]3(C)C(=O)OCC)[C@@H]1CC[C@](C)(CN=C=S)C2
[1]
  IC50: 5.43 µM
[2]
  IC50: 4.14 µM
[3]
  IC50: 11.5 µM

## C=C[C@]12CC[C@H]3[C@@](C)(CCC[C@@]3(C)C(=O)OCC)[C@@H]1CC[C@](C)(CNC(=S)Nc1ccccc1)C2
[1]
  IC50: 2.77 µM
[2]
  IC50: 3.47 µM
[3]
  IC50: 6.69 µM

## CCOC(=O)[C@]1(C)CCC[C@@]2(C)[C@@H]3CC[C@@]4(C)C[C@]3(CC[C@@H]21)[C@H](CO)[C@H]4NC(=S)Nc1cccc(C)c1
[1]
  IC50: 20.8 µM
[2]
  IC50: 4.63 µM
[3]
  IC50: 4.36 µM

## CCOC(=O)[C@]1(C)CCC[C@@]2(C)[C@@H]3CC[C@@]4(C)C[C@]3(CC[C@@H]21)[C@H](CO)[C@H]4NC(=S)Nc1ccccc1[N+](=O)[O-]
[1]
  IC50: 26.9 µM
[2]
  IC50: 11.7 µM
[3]
  IC50: 22.8 µM

## CCOC(=O)[C@]1(C)CCC[C@@]2(C)[C@@H]3CC[C@@]4(C)C[C@]3(CC[C@@H]21)[C@H](CO)[C@H]4NC(=S)Nc1cccc(Br)c1
[1]
  IC50: 27.3 µM
[2]
  IC50: 4.17 µM
[3]
  IC50: 9.15 µM

## CCOC(=O)[C@]1(C)CCC[C@@]2(C)[C@@H]3CC[C@@]4(C)C[C@]3(CC[C@@H]21)[C@H](CO)[C@@H]4N
[1]
  IC50: 2.47 µM
[2]
  IC50: 4.9 µM
[3]
  IC50: 7.25 µM

## CCOC(=O)[C@]1(C)CCC[C@@]2(C)[C@@H]3CC[C@@]4(C)C[C@]3(CC[C@@H]21)[C@H](CO)[C@H]4NC(C)=O
[1]
  IC50: 62 µM
[2]
  IC50: 15.2 µM
[3]
  IC50: 18 µM

## CCOC(=O)[C@]1(C)CCC[C@@]2(C)[C@@H]3CC[C@@]4(C)C[C@]3(CC[C@@H]21)C[C@H]4N=C=S
[1]
  IC50: 38.3 µM
[2]
  IC50: 6.96 µM
[3]
  IC50: 11.6 µM

## CCOC(=O)[C@]1(C)CCC[C@@]2(C)[C@@H]3CC[C@@]4(C)C[C@]3(CC[C@@H]21)[C@H](CO)[C@H]4NC(=S)Nc1ccc(OC)cc1
[1]
  IC50: 40.3 µM
[2]
  IC50: 4.57 µM
[3]
  IC50: 7.72 µM

## CCOC(=O)[C@]1(C)CCC[C@@]2(C)[C@@H]3CC[C@@]4(C)C[C@]3(CC[C@@H]21)[C@H](CO)[C@H]4NC(=S)Nc1cccc(Cl)c1
[1]
  IC50: 20.5 µM
[2]
  IC50: 2.75 µM
[3]
  IC50: 5.46 µM

## CCOC(=O)[C@]1(C)CCC[C@@]2(C)[C@@H]3CC[C@@]4(C)C[C@]3(CC[C@@H]21)C[C@H]4NC(=S)Nc1ccccc1
[1]
  IC50: 21.5 µM
[2]
  IC50: 8.66 µM
[3]
  IC50: 13.8 µM

## CCOC(=O)[C@]1(C)CCC[C@@]2(C)[C@@H]3CC[C@@]4(C)C[C@]3(CC[C@@H]21)[C@H](CO)[C@H]4NC(=S)Nc1ccc(C)cc1
[1]
  IC50: 30.2 µM
[2]
  IC50: 5.62 µM
[3]
  IC50: 5.53 µM

## CCOC(=O)[C@]1(C)CCC[C@@]2(C)[C@@H]3CC[C@@]4(C)C[C@]3(CC[C@@H]21)C[C@H]4NC(=S)NC1CCCCC1
[1]
  IC50: 94.8 µM
[2]
  IC50: 82.6 µM
[3]
  IC50: 92.2 µM

## CCOC(=O)[C@]1(C)CCC[C@@]2(C)[C@@H]3CC[C@@]4(C)C[C@]3(CC[C@@H]21)[C@H](CO)[C@H]4NC(=S)Nc1ccccc1
[1]
  IC50: 27.3 µM
[2]
  IC50: 5.79 µM
[3]
  IC50: 5.16 µM

## CCOC(=O)[C@]1(C)CCC[C@@]2(C)[C@@H]3CC[C@@]4(C)C[C@]3(CC[C@@H]21)[C@H](CO)[C@H]4NC(=S)Nc1ccccc1C
[1]
  IC50: 24.7 µM
[2]
  IC50: 4.78 µM
[3]
  IC50: 5.04 µM

## CCOC(=O)[C@]1(C)CCC[C@@]2(C)[C@@H]3CC[C@@]4(C)C[C@]3(CC[C@@H]21)C[C@H]4NC(=S)NNC(=O)c1ccccc1
[1]
  IC50: 56.8 µM
[2]
  IC50: 15.1 µM
[3]
  IC50: 26.2 µM

## CCOC(=O)[C@]1(C)CCC[C@@]2(C)[C@@H]3CC[C@@]4(C)C[C@]3(CC[C@@H]21)[C@H](CO)[C@H]4NC(=S)Nc1ccc([N+](=O)[O-])cc1
[1]
  IC50: 3.54 µM
[2]
  IC50: 1.45 µM
[3]
  IC50: 2.35 µM

## CCOC(=O)[C@]1(C)CCC[C@@]2(C)[C@@H]3CC[C@@]4(C)C[C@]3(CC[C@@H]21)[C@H](CO)[C@H]4N
[1]
  IC50: 3.54 µM
[2]
  IC50: 4.89 µM
[3]
  IC50: 5.83 µM

## CCOC(=O)[C@]1(C)CCC[C@@]2(C)[C@@H]3CC[C@@]4(C)C[C@]3(CC[C@@H]21)[C@H](CO)[C@H]4NC(=S)Nc1cccc([N+](=O)[O-])c1
[1]
  IC50: 5.26 µM
[2]
  IC50: 1.88 µM
[3]
  IC50: 2.38 µM

## CCOC(=O)[C@]1(C)CCC[C@@]2(C)[C@@H]3CC[C@@]4(C)C[C@]3(CC[C@@H]21)[C@H](CO)[C@H]4NC(=S)Nc1ccccc1Br
[1]
  IC50: 14 µM
[2]
  IC50: 20.9 µM
[3]
  IC50: 15.6 µM

## CCOC(=O)[C@]1(C)CCC[C@@]2(C)[C@@H]3CC[C@@]4(C)C[C@]3(CC[C@@H]21)[C@H](CO)[C@H]4NC(=S)Nc1cccc(F)c1
[1]
  IC50: 28.9 µM
[2]
  IC50: 4.91 µM
[3]
  IC50: 4.98 µM

## CCOC(=O)[C@]1(C)CCC[C@@]2(C)[C@@H]3CC[C@@]4(C)C[C@]3(CC[C@@H]21)[C@H](CO)[C@H]4NC(=S)Nc1cccc(OC)c1
[1]
  IC50: 31.9 µM
[2]
  IC50: 3.84 µM
[3]
  IC50: 7.21 µM

## CCOC(=O)[C@]1(C)CCC[C@@]2(C)[C@@H]3CC[C@@]4(C)C[C@]3(CC[C@@H]21)C[C@H]4N
[1]
  IC50: 2.2 µM
[2]
  IC50: 5.08 µM
[3]
  IC50: 2.6 µM

## CCOC(=O)[C@]1(C)CCC[C@@]2(C)[C@@H]3CC[C@@]4(C)C[C@]3(CC[C@@H]21)[C@H](CO)[C@H]4NC(=S)Nc1ccc(Br)cc1
[1]
  IC50: 6.73 µM
[2]
  IC50: 2.21 µM
[3]
  IC50: 2.98 µM

## CCOC(=O)[C@]1(C)CCC[C@@]2(C)[C@@H]3CC[C@@]4(C)C[C@]3(CC[C@@H]21)[C@H](CO)[C@H]4NC(=S)Nc1ccccc1Cl
[1]
  IC50: 40.7 µM
[2]
  IC50: 7.23 µM
[3]
  IC50: 8.98 µM

## CCOC(=O)[C@]1(C)CCC[C@@]2(C)[C@@H]3CC[C@@]4(C)C[C@]3(CC[C@@H]21)[C@H](COC(C)=O)[C@H]4NC(C)=O
[1]
  IC50: 60.6 µM
[2]
  IC50: 20.1 µM
[3]
  IC50: 20.5 µM

## CCOC(=O)[C@]1(C)CCC[C@@]2(C)[C@@H]3CC[C@@]4(C)C[C@]3(CC[C@@H]21)[C@H](CO)[C@H]4NC(=S)Nc1ccccc1F
[1]
  IC50: 35.7 µM
[2]
  IC50: 4.85 µM
[3]
  IC50: 7.38 µM

## CCOC(=O)[C@]1(C)CCC[C@@]2(C)[C@@H]3CC[C@@]4(C)C[C@]3(CC[C@@H]21)[C@H](CO)[C@H]4NC(=S)Nc1c(C)cccc1C
[1]
  IC50: 21.1 µM
[2]
  IC50: 4.54 µM
[3]
  IC50: 8.9 µM

## CCOC(=O)[C@]1(C)CCC[C@@]2(C)[C@@H]3CC[C@@]4(C)C[C@]3(CC[C@@H]21)[C@H](CO)[C@H]4NC(=S)Nc1ccccc1OC
[1]
  IC50: 28.3 µM
[2]
  IC50: 5.4 µM
[3]
  IC50: 9.02 µM

## CCOC(=O)[C@]1(C)CCC[C@@]2(C)[C@@H]3CC[C@@]4(C)C[C@]3(CC[C@@H]21)[C@H](CO)[C@H]4NC(=S)Nc1ccc(Cl)cc1
[1]
  IC50: 5.76 µM
[2]
  IC50: 4.41 µM
[3]
  IC50: 3.33 µM

## CCOC(=O)[C@]1(C)CCC[C@@]2(C)[C@@H]3CC[C@@]4(C)C[C@]3(CC[C@@H]21)[C@H](CO)[C@H]4NC(=S)Nc1ccc(Cl)cc1Cl
[1]
  IC50: 27.3 µM
[2]
  IC50: 4.02 µM
[3]
  IC50: 4.78 µM

## CCOC(=O)[C@]1(C)CCC[C@@]2(C)[C@@H]3CC[C@@]4(C)C[C@]3(CC[C@@H]21)[C@H](CO)[C@H]4N=C=S
[1]
  IC50: 30.1 µM
[2]
  IC50: 4.45 µM
[3]
  IC50: 7.7 µM

## CCOC(=O)[C@]1(C)CCC[C@@]2(C)[C@@H]3CC[C@@]4(C)C[C@]3(CC[C@@H]21)C[C@H]4NC(=S)N[C@@H](C)c1ccccc1
[1]
  IC50: 15.2 µM
[2]
  IC50: 6.63 µM
[3]
  IC50: 18.2 µM

## C=C[C@]12CC[C@H]3[C@@](C)(CCC[C@@]3(C)C(=O)OCC)[C@@H]1CC[C@](C)(CN)C2
[1]
  IC50: 2.16 µM
[2]
  IC50: 2.46 µM
[3]
  IC50: 3.02 µM

## C[C@@]12CC[C@@H]3[C@@](CC[C@H]4[C@@]3(C)CCC[C@@]4(C)C(=O)O)(CC1=O)C2 [ISOSTEVIOL]
[1]
  IC50: > 100 µM
[2]
  IC50: > 100 µM
[3]
  IC50: > 100 µM

— ChEMBL document CHEMBL3784963, “Synthesis, cytotoxic activity evaluation and HQSAR study of novel isosteviol derivatives as potential anticancer agents” (Eur J Med Chem, 2016)
